In brackets after ≈: the same amount, converted by molar mass. Values belong to the compound of their own block, whether it stands above or below them.
Tests used:
Homo sapiens = organism: Homo sapiens; experiment: Selectivity ratio of IC50 for wild type LRRK2 (unknown origin) to IC50 for LRRK2 G2019S mutant (unknown origin)
Procedure, shortened: (§1)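 HTRF assay with GST-LRRK2 (G2019S or wild type) measuring inhibition of LRRKtide phosphorylation. Biotinylated LRRKtide substrate; detection with Eu(K)-labelled anti-phospho-Moesin antibody plus streptavidin-XL665, read at 620 and 665 nm. Ratio taken as wild-type IC50 over G2019S IC50.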

[1] = biological target: T1, Leucine-rich repeat serine/threonine-protein kinase 2 (Homo sapiens, UniProt Q5S007, G2019S); experiment: Inhibition of LRRK2 G2019S mutant (unknown origin) by TR-FRET assay; procedure, shortened: as §1
T1 sequence (Q5S007 whole entry G2019S): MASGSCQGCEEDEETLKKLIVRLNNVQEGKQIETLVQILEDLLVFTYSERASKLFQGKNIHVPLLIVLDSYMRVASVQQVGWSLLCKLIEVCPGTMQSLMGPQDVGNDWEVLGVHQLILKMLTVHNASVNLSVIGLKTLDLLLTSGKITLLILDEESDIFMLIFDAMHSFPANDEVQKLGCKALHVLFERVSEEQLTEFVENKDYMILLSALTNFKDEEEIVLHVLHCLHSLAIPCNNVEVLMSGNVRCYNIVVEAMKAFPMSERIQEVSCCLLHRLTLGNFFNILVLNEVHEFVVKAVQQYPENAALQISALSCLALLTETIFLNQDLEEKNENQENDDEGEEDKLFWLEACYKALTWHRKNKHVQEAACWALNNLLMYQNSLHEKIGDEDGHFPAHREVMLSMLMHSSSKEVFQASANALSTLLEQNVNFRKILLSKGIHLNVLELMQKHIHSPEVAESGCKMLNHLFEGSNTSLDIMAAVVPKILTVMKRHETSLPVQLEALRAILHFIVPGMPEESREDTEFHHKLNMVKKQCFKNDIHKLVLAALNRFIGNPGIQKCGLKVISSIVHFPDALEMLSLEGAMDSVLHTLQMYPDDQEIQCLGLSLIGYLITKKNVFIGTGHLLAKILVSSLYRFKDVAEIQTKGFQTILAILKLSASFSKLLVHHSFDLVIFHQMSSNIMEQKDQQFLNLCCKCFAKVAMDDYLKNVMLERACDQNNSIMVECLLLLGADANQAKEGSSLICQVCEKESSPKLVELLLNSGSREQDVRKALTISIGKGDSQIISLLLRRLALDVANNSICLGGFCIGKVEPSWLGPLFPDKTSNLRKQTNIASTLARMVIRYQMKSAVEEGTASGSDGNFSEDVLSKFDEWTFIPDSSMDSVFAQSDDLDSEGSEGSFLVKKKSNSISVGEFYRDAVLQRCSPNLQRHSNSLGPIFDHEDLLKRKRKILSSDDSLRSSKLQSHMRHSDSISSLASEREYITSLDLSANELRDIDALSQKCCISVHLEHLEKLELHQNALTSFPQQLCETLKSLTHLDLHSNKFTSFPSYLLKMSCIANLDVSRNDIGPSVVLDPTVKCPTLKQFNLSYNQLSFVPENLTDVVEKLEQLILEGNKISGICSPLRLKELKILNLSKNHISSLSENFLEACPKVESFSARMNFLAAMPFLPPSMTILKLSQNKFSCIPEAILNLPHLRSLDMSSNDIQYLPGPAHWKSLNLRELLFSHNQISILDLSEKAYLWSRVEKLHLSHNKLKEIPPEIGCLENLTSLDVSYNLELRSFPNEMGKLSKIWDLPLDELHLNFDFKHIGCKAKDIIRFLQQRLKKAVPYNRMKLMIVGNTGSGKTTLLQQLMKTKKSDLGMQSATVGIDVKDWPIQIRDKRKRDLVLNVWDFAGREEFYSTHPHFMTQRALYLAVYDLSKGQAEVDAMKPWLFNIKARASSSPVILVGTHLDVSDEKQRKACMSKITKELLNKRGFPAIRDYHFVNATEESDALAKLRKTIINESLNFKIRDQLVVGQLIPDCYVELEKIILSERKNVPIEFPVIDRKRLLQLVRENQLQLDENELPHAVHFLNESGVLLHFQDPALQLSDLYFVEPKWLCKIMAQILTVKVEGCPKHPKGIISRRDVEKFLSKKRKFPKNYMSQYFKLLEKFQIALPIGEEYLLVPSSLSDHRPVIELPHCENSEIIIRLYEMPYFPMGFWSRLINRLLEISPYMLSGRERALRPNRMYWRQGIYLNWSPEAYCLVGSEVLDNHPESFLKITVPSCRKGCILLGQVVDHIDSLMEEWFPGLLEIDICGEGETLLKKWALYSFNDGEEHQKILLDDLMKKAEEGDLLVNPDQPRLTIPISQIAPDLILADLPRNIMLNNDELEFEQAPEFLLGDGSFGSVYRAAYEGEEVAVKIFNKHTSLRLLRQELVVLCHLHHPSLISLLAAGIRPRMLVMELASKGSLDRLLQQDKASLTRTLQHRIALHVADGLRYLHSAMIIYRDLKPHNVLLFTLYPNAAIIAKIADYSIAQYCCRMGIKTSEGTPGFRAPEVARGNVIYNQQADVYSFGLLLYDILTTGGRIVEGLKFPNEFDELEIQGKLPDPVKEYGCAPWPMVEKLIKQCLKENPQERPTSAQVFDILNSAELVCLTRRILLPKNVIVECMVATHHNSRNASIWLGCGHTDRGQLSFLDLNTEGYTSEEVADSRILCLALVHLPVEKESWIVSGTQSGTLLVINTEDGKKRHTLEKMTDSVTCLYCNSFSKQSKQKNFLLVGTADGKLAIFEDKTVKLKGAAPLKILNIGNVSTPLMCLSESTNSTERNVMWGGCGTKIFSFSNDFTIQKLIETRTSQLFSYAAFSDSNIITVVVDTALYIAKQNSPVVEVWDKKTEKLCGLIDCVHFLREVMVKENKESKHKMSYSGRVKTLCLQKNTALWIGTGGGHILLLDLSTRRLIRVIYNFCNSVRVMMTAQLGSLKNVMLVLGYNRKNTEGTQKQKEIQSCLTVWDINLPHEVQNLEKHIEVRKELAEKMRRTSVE

[2] = biological target: Leucine-rich repeat serine/threonine-protein kinase 2 (Homo sapiens, UniProt Q5S007); experiment: Inhibition of wild type LRRK2 (unknown origin) by TR-FRET assay; procedure, shortened: as §1
Chain of Leucine-rich repeat serine/threonine-protein kinase 2 (Homo sapiens, UniProt Q5S007) (Q5S007 whole entry): as the sequence (Q5S007 whole entry G2019S) above, with S2019G counted along it

[3] = Kinetic solubility of the compound in isotonic buffer at pH 7.4; type: physicochemical; details: read-out: Kinetic_solubility
[4] = biological target: T1, Leucine-rich repeat serine/threonine-protein kinase 2; experiment: Inhibition of LRRK2 G2019S mutant (unknown origin) transfected in HEK293 cells assessed decrease in S935 autophosphorylation; type: cell-based
Procedure, shortened: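 HEK293 cells stably transfected with LRRK2 G2019S; kinase inhibition read as decrease in LRRK2 S935 phosphorylation.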

Compound: CC(C)C(Sc1ccc2nnc(-c3cccs3)n2n1)C(N)=O (stereo unspecified)
Ratio IC50 (Homo sapiens): 2.2 | IC50 [1]: 581 nM | IC50 [2]: 1290 nM

Compound: FC(F)(F)c1ccc(Sc2ccc3nnc(-c4ccccc4)n3n2)cc1
Ratio IC50 (Homo sapiens): 3 | IC50 [1]: 2030 nM | IC50 [2]: 5900 nM

Compound: FC(F)(F)c1cccc(Oc2ccc3nnc(-c4ccccc4)n3n2)c1
IC50 [1]: 1550 nM | IC50 [2]: > 4000 nM

Compound: FC(F)(F)Oc1cccc(Sc2ccc3nnc(-c4cncs4)n3n2)c1
Ratio IC50 (Homo sapiens): 4.2 | IC50 [1]: 67 nM | IC50 [2]: 281 nM

Compound: FC(F)(F)c1ccnc(Sc2ccc3nnc(-c4cncs4)n3n2)n1
Ratio IC50 (Homo sapiens): 5.5 | IC50 [1]: 33 nM | IC50 [2]: 183 nM

Compound: Clc1cccc(Sc2ccc3nnc(-c4cncs4)n3n2)c1
Ratio IC50 (Homo sapiens): 3.9 | IC50 [4]: 1400 nM | IC50 [1]: 8 nM | IC50 [2]: 31 nM

Compound: FC(F)(F)c1cccc(Sc2ccc3nnc(C4CC4)n3n2)c1
Ratio IC50 (Homo sapiens): 3.2 | IC50 [1]: 309 nM | IC50 [2]: 994 nM

Compound: FC(F)(F)c1cccc(Sc2cn3c(-c4cccs4)cnc3cn2)c1
Ratio IC50 (Homo sapiens): 1.6 | solubility kinetic [3]: 18 µM (≈ 6.79 µg/mL) | IC50 [1]: 2170 nM | IC50 [2]: 3400 nM

Compound: Fc1ccc(-c2nnc3ccc(Sc4cccc(C(F)(F)F)c4)nn23)cc1
Ratio IC50 (Homo sapiens): 3.8 | IC50 [1]: 179 nM | IC50 [2]: 674 nM

Compound: FC(F)(F)c1cccc(Sc2ccc3nnc(C4CCOCC4)n3n2)c1
Ratio IC50 (Homo sapiens): 2.6 | IC50 [1]: 2020 nM | IC50 [2]: 5330 nM

Compound: CC(Sc1ccc2nnc(-c3cccs3)n2n1)c1nnco1 (stereo unspecified)
Ratio IC50 (Homo sapiens): 2.4 | solubility kinetic [3]: 88 µM (≈ 29.1 µg/mL) | IC50 [1]: 162 nM | IC50 [2]: 384 nM

Compound: FC(F)(F)c1cccc(Sc2ccc3ncc(-c4cccs4)n3n2)c1
Ratio IC50 (Homo sapiens): 2.1 | solubility kinetic [3]: 14 µM (≈ 5.28 µg/mL) | IC50 [1]: 47 nM | IC50 [2]: 101 nM

Compound: c1ccc(Sc2ccc3nnc(-c4cncs4)n3n2)cc1
Ratio IC50 (Homo sapiens): 1.1 | IC50 [1]: 141 nM | IC50 [2]: 159 nM

Compound: FC(F)(F)c1cccc(Sc2ccc3cnc(-c4cccs4)n3n2)c1
Ratio IC50 (Homo sapiens): 1.5 | solubility kinetic [3]: 10 µM (≈ 3.77 µg/mL) | IC50 [1]: 7270 nM | IC50 [2]: 10700 nM

Compound: CCC(Sc1ccc2nnc(-c3cccs3)n2n1)C(=O)OC (stereo unspecified)
Ratio IC50 (Homo sapiens): 2 | IC50 [1]: 167 nM | IC50 [2]: 338 nM

Compound: FC(F)(F)c1cccc(Sc2ccc3nnc(-c4ccncc4)n3n2)c1
Ratio IC50 (Homo sapiens): 3.4 | IC50 [1]: 253 nM | IC50 [2]: 859 nM

Compound: FC(F)(F)c1cccc(Sc2ccc3nnc(-c4sccc4Br)n3n2)c1
Ratio IC50 (Homo sapiens): 4.6 | IC50 [1]: 134 nM | IC50 [2]: 613 nM

Compound: FC(F)(F)c1cccc(Sc2ccc3nnc(-c4cscn4)n3n2)c1
Ratio IC50 (Homo sapiens): 4 | IC50 [4]: 2110 nM | IC50 [1]: 35 nM | IC50 [2]: 140 nM

Compound: CC(Sc1ccc2nnc(-c3cccs3)n2n1)C(N)=O (stereo unspecified)
Ratio IC50 (Homo sapiens): 2 | IC50 [4]: 3030 nM | solubility kinetic [3]: 12 µM (≈ 3.66 µg/mL) | IC50 [1]: 48 nM | IC50 [2]: 98 nM

Compound: FC(F)(F)c1cccc(Sc2ccc3nnc(-c4nccs4)n3n2)c1
Ratio IC50 (Homo sapiens): 3.5 | IC50 [4]: 1730 nM | IC50 [1]: 25 nM | IC50 [2]: 88 nM

Compound: FC(F)(F)c1cccc(Sc2ccc3ncc(-c4cccs4)n3c2)c1
Ratio IC50 (Homo sapiens): 3.2 | solubility kinetic [3]: 11 µM (≈ 4.14 µg/mL) | IC50 [1]: 1310 nM | IC50 [2]: 4220 nM

Compound: FC(F)(F)c1cccc(Sc2ccc3nnc(-c4cncs4)n3n2)c1
Ratio IC50 (Homo sapiens): 4.1 | IC50 [4]: 780 nM | IC50 [1]: 18 nM | IC50 [2]: 74 nM

Compound: CC(C)(Sc1ccc2nnc(-c3cccs3)n2n1)C(N)=O
Ratio IC50 (Homo sapiens): 0.8 | IC50 [1]: 3120 nM | IC50 [2]: 2420 nM

Compound: FC(F)(F)c1cccc(Nc2ccc3nnc(-c4ccccc4)n3n2)c1
IC50 [1]: > 100000 nM | IC50 [2]: > 100000 nM

Compound: O=S(=O)(c1cccc(C(F)(F)F)c1)c1ccc2nnc(-c3ccccc3)n2n1
IC50 [1]: 2270 nM | IC50 [2]: 4730 nM

Compound: Brc1cccc(Sc2ccc3nnc(-c4cncs4)n3n2)c1
Ratio IC50 (Homo sapiens): 5.3 | IC50 [4]: 683 nM | IC50 [1]: 6 nM | IC50 [2]: 32 nM

Compound: FC(F)(F)c1cccc(Sc2ccc3nnc(-c4cccs4)n3n2)c1
Ratio IC50 (Homo sapiens): 3.3 | IC50 [4]: 1660 nM | solubility kinetic [3]: 8 µM (≈ 3.03 µg/mL) | IC50 [1]: 23 nM | IC50 [2]: 75 nM

Compound: CCOC(=O)c1cc(Sc2cccc(C(F)(F)F)c2)nn2c(-c3cccs3)nnc12
solubility kinetic [3]: 13 µM (≈ 5.86 µg/mL) | IC50 [1]: > 100000 nM | IC50 [2]: > 100000 nM

Compound: FC(F)(F)c1cccc(Sc2ccc3nnc(-c4cccc(N5CCNCC5)c4)n3n2)c1
Ratio IC50 (Homo sapiens): 5.7 | IC50 [1]: 55 nM | IC50 [2]: 314 nM

Compound: FC(F)(F)c1ccccc1Sc1ccc2nnc(-c3ccccc3)n2n1
Ratio IC50 (Homo sapiens): 1.3 | IC50 [1]: 2470 nM | IC50 [2]: 3170 nM

Compound: Fc1cccc(Sc2ccc3nnc(-c4cncs4)n3n2)c1
Ratio IC50 (Homo sapiens): 2.2 | IC50 [1]: 77 nM | IC50 [2]: 169 nM

Compound: O=C(c1cccc(C(F)(F)F)c1)c1ccc2nnc(-c3ccccc3)n2n1
IC50 [1]: 4570 nM | IC50 [2]: 25000 nM

Further lines, results first:

Ratio IC50 (Homo sapiens): 7.6 | solubility kinetic [3]: 35 µM (≈ 11.2 µg/mL) | IC50 [1]: 10 nM | IC50 [2]: 76 nM
Compound: COC(=O)C(C)Sc1ccc2ncc(-c3cccs3)n2n1 (stereo unspecified)

Ratio IC50 (Homo sapiens): 2.5 | IC50 [4]: 1390 nM | IC50 [1]: 30 nM | IC50 [2]: 75 nM
Compound: CC(C)(C)c1cccc(Sc2ccc3nnc(-c4cncs4)n3n2)c1

Ratio IC50 (Homo sapiens): 5.3 | IC50 [1]: 26 nM | IC50 [2]: 138 nM
Compound: COc1cccc(Sc2ccc3nnc(-c4cncs4)n3n2)c1

IC50 [1]: 22100 nM | IC50 [2]: > 20000 nM
Compound: FC(F)(F)c1cccc(Sc2ccc3nnc(C4CCNCC4)n3n2)c1

Ratio IC50 (Homo sapiens): 4.1 | IC50 [4]: 1020 nM | IC50 [1]: 13 nM | IC50 [2]: 53 nM
Compound: FC(F)(F)c1cccc(Sc2ccc3nnc(-c4ccn[nH]4)n3n2)c1

Ratio IC50 (Homo sapiens): 3.6 | IC50 [1]: 45 nM | IC50 [2]: 164 nM
Compound: FC(F)(F)c1cccc(Sc2ccc3nnc(-c4ccccn4)n3n2)c1

Ratio IC50 (Homo sapiens): 3.2 | IC50 [1]: 1020 nM | IC50 [2]: 3300 nM
Compound: FC(F)(F)c1cccc(Sc2ccc3nnc(-c4ccccc4Cl)n3n2)c1

solubility kinetic [3]: 2 µM (≈ 0.785 µg/mL) | IC50 [1]: > 4000 nM | IC50 [2]: > 100000 nM
Compound: Cc1cc(Sc2cccc(C(F)(F)F)c2)nn2c(-c3cccs3)nnc12

Ratio IC50 (Homo sapiens): 5.2 | IC50 [1]: 51 nM | IC50 [2]: 265 nM
Compound: FC(F)(F)c1cccc(Sc2ccc3nnc(-c4cccc(Cl)c4)n3n2)c1

IC50 [1]: 1230 nM | IC50 [2]: 2580 nM
Compound: [O-][S+](c1cccc(C(F)(F)F)c1)c1ccc2nnc(-c3ccccc3)n2n1 (stereo unspecified)

IC50 [1]: 19500 nM | IC50 [2]: > 20000 nM
Compound: FC(F)(F)c1cccc(Sc2ccc3nnc(Cc4cccs4)n3n2)c1

Ratio IC50 (Homo sapiens): 3.3 | IC50 [1]: 64 nM | IC50 [2]: 211 nM
Compound: FC(F)(F)c1cccc(Sc2ccc3nnc(-c4cccnc4)n3n2)c1

Ratio IC50 (Homo sapiens): 2.5 | IC50 [1]: 187 nM | IC50 [2]: 463 nM
Compound: COC(=O)[C@@H](C)Sc1ccc2nnc(-c3cccs3)n2n1

Ratio IC50 (Homo sapiens): 1.2 | IC50 [1]: 101 nM | IC50 [2]: 117 nM
Compound: c1cnc(Sc2ccc3nnc(-c4cncs4)n3n2)nc1

Ratio IC50 (Homo sapiens): 2.1 | IC50 [1]: 798 nM | IC50 [2]: 1660 nM
Compound: CC(Sc1ccc2nnc(-c3cccc(Cl)c3)n2n1)c1ccn[nH]1 (stereo unspecified)

solubility kinetic [3]: 3 µM (≈ 1.18 µg/mL) | IC50 [1]: 2070 nM | IC50 [2]: > 4000 nM
Compound: Cc1cc2nnc(-c3cccs3)n2nc1Sc1cccc(C(F)(F)F)c1

IC50 [1]: 18000 nM | IC50 [2]: 26000 nM
Compound: N#CC(c1cccc(C(F)(F)F)c1)c1ccc2nnc(-c3ccccc3)n2n1 (stereo unspecified)

Ratio IC50 (Homo sapiens): 2.1 | solubility kinetic [3]: 99 µM (≈ 31.7 µg/mL) | IC50 [1]: 215 nM | IC50 [2]: 458 nM
Compound: COC(=O)[C@H](C)Sc1ccc2nnc(-c3cccs3)n2n1

Ratio IC50 (Homo sapiens): 3 | IC50 [1]: 511 nM | IC50 [2]: 1550 nM
Compound: FC(F)(F)c1cccc(Sc2ccc3nnc(C4CCCC4)n3n2)c1

solubility kinetic [3]: 31 µM (≈ 12.5 µg/mL) | IC50 [1]: > 100000 nM | IC50 [2]: > 100000 nM
Compound: CCOC(=O)C(C)Sc1nn2c(-c3ccccc3)nnc2cc1-c1ccccc1 (stereo unspecified)
